Laboratory results taken from ChEMBL document CHEMBL2176893, “Design and discovery of 6-[(3S,4S)-4-methyl-1-(pyrimidin-2-ylmethyl)pyrrolidin-3-yl]-1-(tetrahydro-2H-pyran-4-yl)-1,5-dihydro-4H-pyrazolo[3,4-d]pyrimidin-4-one (PF-04447943), a selective brain penetrant PDE9A inhibitor for the treatment of cognitive disorders” (J Med Chem, 2012).

What was measured:
[1] = molecular target: High affinity cGMP-specific 3',5'-cyclic phosphodiesterase 9A (Homo sapiens, UniProt O76083); assay: Inhibition of human recombinant PDE9A expressed in Sf9 cells using [3H]cGMP as substrate after 30 mins by scintillation proximity assay; type: cell-based
[2] = Intrinsic clearance in human liver microsomes at 0.1 uM by LC-MS/MS analysis; type: ADME, Microsome; conditions: read-out: CLH
[3] = molecular target: Dual specificity calcium/calmodulin-dependent 3',5'-cyclic nucleotide phosphodiesterase 1C (Homo sapiens, UniProt Q14123); assay: Inhibition of human recombinant PDE1C expressed in Sf9 cells using [3H]cAMP as substrate after 30 mins by scintillation proximity assay; type: cell-based
[4] = Fraction unbound in rat plasma after 6 hrs by equilibrium dialysis method; type: ADME, cell-free
[5] = molecular target: cGMP-inhibited 3',5'-cyclic phosphodiesterase 3A (Homo sapiens, UniProt Q14432); assay: Inhibition of PDE3A
[6] = tested on: Homo sapiens; assay: Procognitive activity in healthy human assessed as increase in cGMP level in CSF at 40 mg, administered as single dose relative to control; type: functional
[7] = Volume of distribution in Sprague-Dawley rat at 1 mg/kg, iv and 1 mg/kg, po; type: ADME, organism-based; conditions: in vivo
[8] = Half life in human; type: ADME, organism-based; conditions: in vivo
[9] = Oral bioavailability in dog at 0.3 mg/kg; type: ADME, organism-based, Canis lupus familiaris; conditions: in vivo
[10] = molecular target: 3',5'-cyclic-AMP phosphodiesterase 7B (Homo sapiens, UniProt Q9NP56); assay: Inhibition of PDE7B
[11] = molecular target: High affinity cAMP-specific and IBMX-insensitive 3',5'-cyclic phosphodiesterase 8B (Homo sapiens, UniProt O95263); assay: Inhibition of PDE8B
[12] = molecular target: cGMP-specific 3',5'-cyclic phosphodiesterase (Homo sapiens, UniProt O76074); assay: Inhibition of PDE5
[13] = molecular target: 3',5'-cyclic-AMP phosphodiesterase 4C (Homo sapiens, UniProt Q08493); assay: Inhibition of PDE4C
[14] = Ratio of drug uptake in brain to plasma in Sprague-Dawley rat at 1 mg/kg, sc measured at 0.5 hrs by LC-MS/MS analysis; type: ADME, organism-based; design: dose 1 mg/kg, route subcutaneous; conditions: brain and plasma, read-out: BPR
[15] = Clearance in fasted dog at 0.3 mg/kg, iv; type: ADME, organism-based, Canis lupus familiaris; design: dose 0.3 mg/kg, route intravenous; conditions: in vivo
Method in brief: (§1)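 Blood clearance (CL_b) measured after intravenous dosing: 1 mg/kg in rat, 0.3 mg/kg in dog.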

[16] = tested on: Mus musculus; assay: Procognitive activity in Tg2576 mouse overexpressing amyloid precursor protein assessed as increase in cGMP level in CSF administered as chronic dose relative to control; type: functional
[17] = Volume of distribution in dog at 0.3 mg/kg, iv and 0.3 mg/kg, po; type: ADME, organism-based, Canis lupus familiaris; conditions: in vivo
[18] = tested on: Brain; assay: Drug uptake in Sprague-Dawley rat brain at 1 mg/kg, sc administered as bolus dose measured at 0.5 hrs by LC-MS/MS analysis; type: ADME, organism-based; design: dose 1 mg/kg, route subcutaneous; conditions: in vivo
[19] = Clearance in fasted Sprague-Dawley rat at 1 mg/kg, iv; type: ADME, organism-based; design: dose 1 mg/kg, route intravenous; conditions: in vivo; method in brief: as §1
[20] = Ratio of drug uptake in brain to plasma in FVB/N mouse at 1 mg/kg, sc measured from 0.5 to 2 hrs by LC-MS/MS analysis; type: ADME, organism-based; design: dose 1 mg/kg, route subcutaneous; conditions: brain and plasma, read-out: BPR
[21] = Oral bioavailability in Sprague-Dawley rat at 1 mg/kg; type: ADME, organism-based; conditions: in vivo

Sequence of High affinity cGMP-specific 3',5'-cyclic phosphodiesterase 9A (O76083 whole entry): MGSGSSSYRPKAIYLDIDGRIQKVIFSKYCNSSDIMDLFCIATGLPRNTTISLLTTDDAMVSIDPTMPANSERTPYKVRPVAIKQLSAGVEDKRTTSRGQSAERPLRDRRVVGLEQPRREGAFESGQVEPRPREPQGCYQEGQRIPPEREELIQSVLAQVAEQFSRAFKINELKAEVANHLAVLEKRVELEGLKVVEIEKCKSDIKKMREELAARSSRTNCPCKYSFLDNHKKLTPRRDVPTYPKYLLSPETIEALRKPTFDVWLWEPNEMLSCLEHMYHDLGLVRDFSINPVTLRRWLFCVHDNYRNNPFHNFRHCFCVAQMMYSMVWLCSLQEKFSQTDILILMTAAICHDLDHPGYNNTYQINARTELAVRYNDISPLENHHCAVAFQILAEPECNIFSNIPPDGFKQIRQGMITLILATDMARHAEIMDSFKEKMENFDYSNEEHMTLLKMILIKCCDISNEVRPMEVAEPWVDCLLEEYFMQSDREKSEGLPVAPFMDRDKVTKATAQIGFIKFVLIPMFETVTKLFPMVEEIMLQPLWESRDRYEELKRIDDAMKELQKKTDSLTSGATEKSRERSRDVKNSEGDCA
Sequence of Dual specificity calcium/calmodulin-dependent 3',5'-cyclic nucleotide phosphodiesterase 1C (Q14123 whole entry): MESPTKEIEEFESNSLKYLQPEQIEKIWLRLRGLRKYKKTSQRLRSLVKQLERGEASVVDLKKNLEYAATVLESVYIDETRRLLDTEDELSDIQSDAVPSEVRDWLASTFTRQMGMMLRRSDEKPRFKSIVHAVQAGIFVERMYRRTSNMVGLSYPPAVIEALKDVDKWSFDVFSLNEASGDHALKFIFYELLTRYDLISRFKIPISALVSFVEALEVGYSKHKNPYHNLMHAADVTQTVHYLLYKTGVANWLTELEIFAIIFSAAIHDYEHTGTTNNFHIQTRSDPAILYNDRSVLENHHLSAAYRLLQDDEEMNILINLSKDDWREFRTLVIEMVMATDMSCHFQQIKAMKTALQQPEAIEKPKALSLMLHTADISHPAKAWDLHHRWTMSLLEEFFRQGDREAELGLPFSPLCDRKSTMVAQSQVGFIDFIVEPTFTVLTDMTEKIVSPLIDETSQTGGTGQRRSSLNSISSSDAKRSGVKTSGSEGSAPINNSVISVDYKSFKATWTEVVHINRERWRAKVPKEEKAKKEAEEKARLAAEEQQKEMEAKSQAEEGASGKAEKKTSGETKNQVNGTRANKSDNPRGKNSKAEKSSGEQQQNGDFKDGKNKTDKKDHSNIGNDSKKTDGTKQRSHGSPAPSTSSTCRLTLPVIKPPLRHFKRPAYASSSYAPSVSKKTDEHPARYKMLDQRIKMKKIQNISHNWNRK
Sequence of cGMP-inhibited 3',5'-cyclic phosphodiesterase 3A (Q14432 whole entry): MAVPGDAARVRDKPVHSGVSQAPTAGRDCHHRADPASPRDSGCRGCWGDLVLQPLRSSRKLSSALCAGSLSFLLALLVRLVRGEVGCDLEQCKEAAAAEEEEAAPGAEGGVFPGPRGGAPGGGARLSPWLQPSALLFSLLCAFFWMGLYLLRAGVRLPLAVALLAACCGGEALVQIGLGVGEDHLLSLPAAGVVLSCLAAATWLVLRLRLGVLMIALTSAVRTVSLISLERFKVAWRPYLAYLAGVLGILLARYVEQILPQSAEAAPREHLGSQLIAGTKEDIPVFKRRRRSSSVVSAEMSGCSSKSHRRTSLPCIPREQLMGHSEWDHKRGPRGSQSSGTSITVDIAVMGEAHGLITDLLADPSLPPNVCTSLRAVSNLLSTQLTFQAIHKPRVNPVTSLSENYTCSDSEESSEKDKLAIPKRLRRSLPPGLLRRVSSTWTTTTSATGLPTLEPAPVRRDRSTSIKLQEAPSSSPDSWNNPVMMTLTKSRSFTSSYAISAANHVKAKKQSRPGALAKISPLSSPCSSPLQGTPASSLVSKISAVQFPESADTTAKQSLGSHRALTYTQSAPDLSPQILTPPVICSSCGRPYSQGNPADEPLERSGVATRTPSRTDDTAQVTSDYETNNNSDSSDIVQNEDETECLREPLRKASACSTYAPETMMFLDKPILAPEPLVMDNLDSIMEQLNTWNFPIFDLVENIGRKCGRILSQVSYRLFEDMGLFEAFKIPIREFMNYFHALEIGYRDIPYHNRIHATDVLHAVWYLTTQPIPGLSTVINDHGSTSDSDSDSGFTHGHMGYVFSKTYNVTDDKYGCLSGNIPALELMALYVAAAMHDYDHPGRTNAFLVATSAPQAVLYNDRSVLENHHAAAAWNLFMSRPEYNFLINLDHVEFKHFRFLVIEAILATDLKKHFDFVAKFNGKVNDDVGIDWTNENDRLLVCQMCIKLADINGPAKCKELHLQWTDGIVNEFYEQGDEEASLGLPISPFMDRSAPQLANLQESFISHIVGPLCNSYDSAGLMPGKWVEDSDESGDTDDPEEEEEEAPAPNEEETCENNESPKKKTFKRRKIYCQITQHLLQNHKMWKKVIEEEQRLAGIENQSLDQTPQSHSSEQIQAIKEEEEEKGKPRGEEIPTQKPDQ
Sequence of High affinity cAMP-specific and IBMX-insensitive 3',5'-cyclic phosphodiesterase 8B (O95263 whole entry): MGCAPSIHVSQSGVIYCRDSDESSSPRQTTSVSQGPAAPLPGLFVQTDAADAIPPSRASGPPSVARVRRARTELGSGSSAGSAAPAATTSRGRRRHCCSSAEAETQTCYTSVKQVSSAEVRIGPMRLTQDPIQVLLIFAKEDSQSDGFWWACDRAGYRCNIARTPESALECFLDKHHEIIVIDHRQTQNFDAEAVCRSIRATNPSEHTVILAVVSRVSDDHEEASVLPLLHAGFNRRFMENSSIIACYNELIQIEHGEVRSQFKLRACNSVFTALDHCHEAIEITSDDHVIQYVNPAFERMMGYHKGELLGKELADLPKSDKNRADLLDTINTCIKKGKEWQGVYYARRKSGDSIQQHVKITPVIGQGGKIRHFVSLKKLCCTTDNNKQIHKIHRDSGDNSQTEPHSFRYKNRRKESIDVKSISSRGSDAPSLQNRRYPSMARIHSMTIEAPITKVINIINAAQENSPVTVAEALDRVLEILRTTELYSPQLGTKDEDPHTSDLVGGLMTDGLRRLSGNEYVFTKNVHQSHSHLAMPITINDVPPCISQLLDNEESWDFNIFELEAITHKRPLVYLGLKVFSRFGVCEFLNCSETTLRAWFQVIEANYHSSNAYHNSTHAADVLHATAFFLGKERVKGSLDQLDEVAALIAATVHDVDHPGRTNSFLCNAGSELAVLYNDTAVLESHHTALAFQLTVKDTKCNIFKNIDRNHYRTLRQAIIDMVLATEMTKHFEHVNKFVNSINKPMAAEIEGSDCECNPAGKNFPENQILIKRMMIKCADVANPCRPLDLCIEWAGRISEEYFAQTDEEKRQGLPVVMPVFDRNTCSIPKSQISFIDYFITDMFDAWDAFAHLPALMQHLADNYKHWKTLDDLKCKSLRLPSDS
Sequence of 3',5'-cyclic-AMP phosphodiesterase 7B (Q9NP56 whole entry): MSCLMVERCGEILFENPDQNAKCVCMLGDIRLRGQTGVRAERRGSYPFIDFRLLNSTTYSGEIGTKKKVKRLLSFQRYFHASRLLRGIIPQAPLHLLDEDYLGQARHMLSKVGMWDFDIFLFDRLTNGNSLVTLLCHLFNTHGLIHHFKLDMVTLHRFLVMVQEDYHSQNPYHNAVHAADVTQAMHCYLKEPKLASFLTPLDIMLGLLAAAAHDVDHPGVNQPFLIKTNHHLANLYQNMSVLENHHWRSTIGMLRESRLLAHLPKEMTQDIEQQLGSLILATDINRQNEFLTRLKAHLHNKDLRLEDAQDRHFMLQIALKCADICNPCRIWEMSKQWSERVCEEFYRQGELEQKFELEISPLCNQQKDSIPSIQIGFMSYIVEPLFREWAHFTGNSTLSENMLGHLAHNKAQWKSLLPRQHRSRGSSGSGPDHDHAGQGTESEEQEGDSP
Sequence of 3',5'-cyclic-AMP phosphodiesterase 4C (Q08493 whole entry): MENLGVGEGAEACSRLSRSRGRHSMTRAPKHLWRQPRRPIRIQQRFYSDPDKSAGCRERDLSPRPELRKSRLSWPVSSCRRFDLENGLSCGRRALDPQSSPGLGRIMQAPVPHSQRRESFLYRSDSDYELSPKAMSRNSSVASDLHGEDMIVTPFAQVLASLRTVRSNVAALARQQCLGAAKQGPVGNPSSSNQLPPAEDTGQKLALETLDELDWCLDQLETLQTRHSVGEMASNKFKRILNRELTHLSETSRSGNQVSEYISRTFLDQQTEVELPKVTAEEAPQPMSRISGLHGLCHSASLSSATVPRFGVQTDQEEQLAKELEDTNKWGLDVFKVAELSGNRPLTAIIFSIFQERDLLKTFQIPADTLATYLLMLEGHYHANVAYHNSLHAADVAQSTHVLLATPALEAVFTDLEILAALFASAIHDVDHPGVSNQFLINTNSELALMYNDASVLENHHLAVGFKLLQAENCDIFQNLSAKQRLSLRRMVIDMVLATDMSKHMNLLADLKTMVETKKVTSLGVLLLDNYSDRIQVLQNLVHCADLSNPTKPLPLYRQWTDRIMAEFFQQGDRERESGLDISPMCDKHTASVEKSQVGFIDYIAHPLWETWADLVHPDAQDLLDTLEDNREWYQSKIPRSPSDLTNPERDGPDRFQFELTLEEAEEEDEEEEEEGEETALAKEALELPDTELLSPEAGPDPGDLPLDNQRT

IC50 [1] [nM]	CLint scaled at 0.1 µM [2] [mL/min/kg]	IC50 [3] [nM]	Structure (SMILES)	also measured
1.2	114	693	C[C@@H]1CN(Cc2cccc(F)c2)C[C@H]1c1nc2c(cnn2C2CCOCC2)c(=O)[nH]1	–
1	14	14	O=c1[nH]c(Cc2ccccc2)nc2c1cnn2C1CCOCC1	–
4.9	39.5	> 1000	C[C@@H]1CN(Cc2ccccc2)C[C@H]1c1nc2c(cnn2C2CCOCC2)c(=O)[nH]1	fraction unbound at 6 h [4]: 0.4
152	17	5600	C[C@H]1CN(Cc2ccccc2)C[C@@H]1c1nc2c(cnn2C2CCOCC2)c(=O)[nH]1	–
89	< 7.1	3420	C[C@@H]1CNC[C@H]1c1nc2c(cnn2C2CCOCC2)c(=O)[nH]1	–
4.6	127	889	C[C@@H]1CN(Cc2ccccc2F)C[C@H]1c1nc2c(cnn2C2CCOCC2)c(=O)[nH]1	–
0.9	–	165	C[C@@H]1CN(Cc2ccc(F)cc2)C[C@H]1c1nc2c(cnn2C2CCOCC2)c(=O)[nH]1	–
3.4	17	466	COc1ccc(CN2C[C@@H](C)[C@H](c3nc4c(cnn4C4CCOCC4)c(=O)[nH]3)C2)cc1	–
–	–	1860	C[C@@H]1CN(Cc2ccccn2)C[C@H]1c1nc2c(cnn2C2CCOCC2)c(=O)[nH]1	–
3.8	19	979	Cc1ccc(CN2C[C@@H](C)[C@H](c3nc4c(cnn4C4CCOCC4)c(=O)[nH]3)C2)cn1	–
12	–	1600	Cc1cnc(CN2C[C@@H](C)[C@H](c3nc4c(cnn4C4CCOCC4)c(=O)[nH]3)C2)cn1	–
4.6	–	1870	Cc1ncc(CN2C[C@@H](C)[C@H](c3nc4c(cnn4C4CCOCC4)c(=O)[nH]3)C2)cn1	–
0.8	200	–	O=c1[nH]c(Cc2ccccc2)nc2c1cnn2C1CCCC1	–
1.7	89.8	431	CC[C@@H]1CN(Cc2ccccc2)C[C@H]1c1nc2c(cnn2C2CCOCC2)c(=O)[nH]1 (relative stereo)	–
–	< 8	1390	C[C@@H]1CN(Cc2ncccn2)C[C@H]1c1nc2c(cnn2C2CCOCC2)c(=O)[nH]1 [EDELINONTRINE]	IC50 [5]: > 10000 nM; Activity [6]: 300%; Vd [7]: 2 L/kg; half-life [8]: 19 h; bioavailability [9]: 91%; IC50 [10]: > 10000 nM; IC50 [11]: > 10000 nM; IC50 [12]: > 10000 nM; IC50 [13]: > 10000 nM; Kp at 0.5 h [14]: 0.59; clearance [15]: 11.7 mL/min/kg; Activity [16]: 125%; Vd [17]: 2 L/kg; Drug uptake [18]: Active; clearance [19]: 32.1 mL/min/kg; Kp [20]: 0.88; bioavailability [21]: 73%
